# High-throughput results deposited in PubChem by several laboratories.
# Shown are actives, neighbours in structure and some others; about 2.3% of the full set was active somewhere.
# TRPC6 act: activates the mouse TRPC6 cation channel; Q61143; HEK293-TRPC6 membrane potential dye fluorescence; active compounds read high; B-score at 10 µM; actives 0.13% (n = 310,000);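 active = B-score of the integrated fluorescence ratio above library mean plus 3 SD, and starting fluorescence ratio within library mean plus 5 SD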;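 also: higher score means more depolarization so channel activation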
# TRPC4 agonist: activators of mouse TRPC4 channel | Q9QUQ5 | HEK293 TRPC4beta/mu-opioid, Fluo4 calcium fluorescence; active compounds read high | B-score at 10 µM | actives 0.49% (n = 310,000) | AID 2237;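 active = B-score above 5 SD of library B-scores, and initial fluorescence ratio not above library mean plus 5 SD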;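 also: positive B-score marks a calcium rise read as TRPC4 activation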
#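 Incubation: 45 min room-temperature Fluo4 loading, 110 s read / System: HEK293 cells stably co-expressing mouse TRPC4beta and mu-opioid receptor / Signal: Fluo4 fluorescence, kinetic / Control set: buffer (low) and maximal DAMGO (high) / Measure: integrated baseline-normalised fluorescence ratio, converted to per-well B score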
# TRPC4 PAM: allosteric potentiators of mouse TRPC4 channel | actives 0.42% (n = 310,000) | HEK293 TRPC4beta/mu-opioid, DAMGO EC20, Fluo-4 Ca2+ flux; active compounds read high | B-score at 10 µM | Q9QUQ5;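 active = B-score of calcium response area above 5 SD of library B-scores, with initial fluorescence ratio within 5 SD of library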;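 also: B-score of integrated fluorescence ratio over time as area under calcium response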
# TRPC6 inh: inhibitors of mouse TRPC6 channel; Q61143; HEK293-TRPC6, membrane potential dye, ACh-evoked depolarization; active compounds read low; B-score at 10 µM; actives 1.1% (n = 310,000);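 active = B-score under library mean minus 3 SD, initial fluorescence not abnormally high, positive integrated signal ratio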;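 also: B-score derived from integrated fluorescence ratio over the kinetic read; more negative B-score means stronger inhibition of depolarization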
# TRPC4 block: blocks the mouse TRPC4 cation channel; actives 0.39% (n = 300,000); Q9QUQ5; HEK293 TRPC4beta/mu-opioid, DAMGO-evoked Fluo4 calcium flux; active compounds read low; AID 2247; B-score at 10 µM;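 active = B-score over 3 SD under the library average, no early fluorescence shift, positive overall ratio signal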
#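 Assay system: Stable TRPC4beta/mu-opioid receptor HEK293 cells | Reagent: DAMGO in two steps, submaximal then maximal | Compound dosing: Single concentration per test compound | Signal: Fluo4 Ca2+ flux fluorescence | Evaluation: Per-well B score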
# FID counter: fluorescent intercalator displacement, NS3 helicase counter-screen; AID 1845; inhibition, % at 7.9 µM; actives 0.17% (n = 290,000); DNA fluorescent intercalator displacement, fluorescence; in the data active = inhibition above about 37%;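 also: 0% = vehicle and 100% = reference compound; higher means more ethidium bromide displaced from hairpin DNA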
# * = called active by the depositor; i = inactive; / = no result given.
SMILES,TRPC6 act,TRPC4 agonist,TRPC4 PAM,TRPC6 inh,TRPC4 block,FID counter
CCOc1ccccc1OCC(=O)Nc1cc(S(=O)(=O)N2CCCCC2)ccc1N1CCN(CC)CC1,i,89*,i,i,i,/
COCCNc1cc(C)nc2cc(-c3ccc(C)cc3)nn12,i,i,i,i,i,-3
COc1cc(/C=C2\SC(N3CCC(C)CC3)=NC2=O)ccc1O,i,i,i,i,-6*,-30
CCOc1cc(N2CCOCC2)c(OCC)cc1NC(=O)CC12CC3CC(CC(C3)C1)C2,i,i,10*,i,i,-7
COc1ccc(CNC/C=C/c2ccccc2)cc1,i,i,i,i,i,3
CCOC(=O)c1c(NC(=O)c2ccccc2C(=O)O)sc2c1CCC2,i,i,i,i,i,-28
CCN1CCN(CCCNC(=O)c2ccc3c(c2)N(Cc2ccccc2)CCS3)CC1,i,i,i,i,i,20
O=C(c1ccccc1N(Cc1ccccc1)S(=O)(=O)c1ccccc1)N1CCOCC1,i,i,i,i,i,-35
COc1ccc(OC)c(C(=O)c2coc3ccc(O)c(CN(C)C)c23)c1,i,i,i,i,i,8
CCOC(=O)C1(Cc2cccc(OC)c2)CCN(Cc2cnc(N)nc2)CC1,i,i,i,i,i,0
COc1ccccc1/C=C/C=N/N1CCN(Cc2ccccc2)CC1,i,i,i,i,i,-7
O=C(CSc1n[nH]c(=O)n1-c1cccnc1)Nc1ccccc1,i,i,i,i,i,-6
Cc1ccc(C)c2[nH]c(=O)c(C(c3nnnn3CCc3ccccc3)N3CCOCC3)cc12 (configuration not stated),i,i,i,i,i,-20
O=C(OCC1CCNCC1)c1ccc2c(c1)OCO2,i,62*,i,i,i,2
COc1ccc(-c2cc(C3CCN(c4cc(Cl)nc(N)n4)CC3)[nH]n2)cc1,i,i,38*,i,i,-32
O=C(Nc1ccon1)c1csc2ccccc12,i,i,i,i,-7*,-3
N=c1sccn1CC(=O)Nc1cccc(S(N)(=O)=O)c1,i,i,i,i,i,-1
COc1ccccc1NC(=O)CSc1ccc2nnc(CCNC(=O)c3ccccc3)n2n1,i,i,i,i,i,-30
Oc1cccc(/C=N/NC(=S)Nc2cccnc2)c1O,i,50*,i,i,i,-11
CCOc1cc(N2CCOCC2)c(OCC)cc1NC(=O)CN1CCc2ccccc2C1,i,i,12*,i,i,-22
O=[N+]([O-])c1ccc(C2(O)CN(c3ccccc3)C3=[N+]2CCS3)cc1 (configuration not stated),i,87*,i,i,-7*,4
Cc1cc(C(=O)Nn2cnc3ccccc3c2=O)ccc1[N+](=O)[O-],i,i,i,i,i,4
COC(=O)[C@@]12CCCCN1[C@H](c1ccc(-c3ccccc3)cc1)[C@@H]1C(=O)N(C)C(=O)[C@@H]12,i,i,18*,i,i,/
CCN1CCN(c2ccc(S(=O)(=O)N3CCCCC3)cc2NC(=O)c2cccc(C)c2[N+](=O)[O-])CC1,i,132*,i,i,i,/
O=C(O)c1ccccc1NC(=S)NC(=O)c1sc2ccccc2c1Cl,i,i,i,i,i,-3
SMILES,TRPC6 act,TRPC4 agonist,TRPC4 PAM,TRPC6 inh,TRPC4 block,FID counter
O=C(CN1C(=O)C2CCCCC2C1=O)Nc1nc2ccc(F)cc2s1 (configuration not stated),i,i,i,i,i,/
Cc1ccc(OCC(=O)NNC(=S)NC(=O)c2cccs2)c(C)c1,i,66*,i,i,i,-10
CCN1CCN(c2ccc(S(=O)(=O)N3CCCCC3)cc2NC(=O)COc2ccccc2)CC1,i,125*,i,i,i,/
Clc1ccc2nc(N3CCNCC3)nc(-c3ccccc3)c2c1,i,102*,i,i,i,44*
O=C(C1CC1)N1CCN(c2ccnc3cc(Cl)ccc23)CC1,i,i,i,i,i,-11
CCN(c1ccccc1)S(=O)(=O)c1ccc(Cl)c(NC(=O)CN2CCCCCC2)c1,18*,i,i,i,i,8
COc1ccc(Cc2noc(CN3CCN(C4CCc5ccccc5C4)CC3)n2)cc1OC (configuration not stated),i,i,i,i,i,2
CCN1C(=O)[C@@H]2[C@@H](c3ccc(SC4CCCCC4)cc3)N3CCC[C@@]3(C(=O)OC)[C@@H]2C1=O,i,i,i,i,i,/
CCCOc1ccc(C(=O)NNC(=S)NC(=O)c2ccccc2)cc1,i,167*,i,i,i,-47
CC(C)C(NC(=O)c1ccco1)C(=O)NCC(c1ccco1)N(C)C (configuration not stated),i,i,i,i,i,-3
c1ccc2c3c([nH]c2c1)CCNC3,i,i,24*,i,i,2
CCNc1oc(-c2cccc3ccccc23)nc1C#N,i,i,i,i,i,-1
Cc1nn(C(C)C)c(C)c1CN1CCCC(C(=O)c2cccc(OC(C)C)c2)C1 (configuration not stated),i,i,i,-8.2*,i,9
C=CCn1c(SCC(=O)NCc2ccco2)nc2sc3c(c2c1=O)CCCC3,i,i,i,i,i,-6
O=C(C[n+]1cccc(CNC(=O)c2ccc(OC(F)F)cc2)c1)Nc1ccc(SC(F)F)cc1,i,i,i,i,-7*,28
CCc1nc(CN(C)C(=O)C2CCC(=O)N(Cc3cccc(F)c3)C2)no1 (configuration not stated),i,i,i,i,i,-8
CCOC(=O)c1cnc2c(C)cc(Cl)cc2c1NCCCN1CCOCC1,i,i,i,i,i,46*
